Calls of active or inactive are those of the source. The rule behind the calls is not given here.
Biological target: CDK2/CDK4 (Homo sapiens) (UniProt P11802+P24941)
Test: Inhibition of CDK2/4-mediated retinoblastoma protein phosphorylation at ser780 in human G361 cells at 300 nM after 24 hrs by immunoblotting analysis
Format: cell-based
Details: G-361
Procedure, shortened: (§1)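 Treated G361 cells harvested into Laemmli sample buffer. Proteins resolved by SDS-PAGE and blotted to nitrocellulose. Membranes blocked, probed overnight with specific primary antibodies, then peroxidase-conjugated secondaries. ECL detection by CCD camera. Actin served as loading control.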

inhibition | SMILES
Active | NC1CCC(Nc2nc(NCc3ccc(-c4cccc(F)c4)nc3)c3ncn(C4CCCC4)c3n2)CC1 (stereo unspecified)
Active | NC1CCC(Nc2nc(NCc3ccc(-c4ccco4)nc3)c3ncn(C4CCCC4)c3n2)CC1 (stereo unspecified)
Active | NC1CCC(Nc2nc(NCc3ccc(-n4cccn4)cc3)c3ncn(C4CCCC4)c3n2)CC1 (stereo unspecified)

Tested on: G-361
Test: Induction of apoptosis in human G361 cells assessed as induction of caspase-3 clevage at 300 nM after 24 hrs by immunoblotting analysis
Format: functional, cell-based
Details: not given
Procedure, shortened: as §1

SMILES | Activity
NC1CCC(Nc2nc(NCc3ccc(-c4cccc(F)c4)nc3)c3ncn(C4CCCC4)c3n2)CC1 (stereo unspecified) | Active
NC1CCC(Nc2nc(NCc3ccc(-c4ccco4)nc3)c3ncn(C4CCCC4)c3n2)CC1 (stereo unspecified) | Active
NC1CCC(Nc2nc(NCc3ccc(-n4cccn4)cc3)c3ncn(C4CCCC4)c3n2)CC1 (stereo unspecified) | Active

Biological target: Cyclin-dependent kinase 2/cyclin E1 (Homo sapiens, UniProt P24941)
Test: Inhibition of human recombinant CDK2/Cyclin E expressed in baculovirus infected sf9 cells using histone H1 as substrate
Details: not given

IC50 | SMILES
14 nM | NC1CCC(Nc2nc(NCc3ccc(-c4cccc(F)c4)nc3)c3ncn(C4CCCC4)c3n2)CC1 (stereo unspecified)
10 nM | NC1CCC(Nc2nc(NCc3ccc(-c4ccco4)nc3)c3ncn(C4CCCC4)c3n2)CC1 (stereo unspecified)
12 nM | NC1CCC(Nc2nc(NCc3ccc(-n4cccn4)cc3)c3ncn(C4CCCC4)c3n2)CC1 (stereo unspecified)

Tested on: HeLa
Test: Cytotoxicity against human HeLa cells assessed as growth inhibition after 72 hrs by calcein AM staining-based fluoroscence assay
Format: functional, cell-based
Details: not given

SMILES | IC50
NC1CCC(Nc2nc(NCc3ccc(-c4cccc(F)c4)nc3)c3ncn(C4CCCC4)c3n2)CC1 (stereo unspecified) | 36 nM
NC1CCC(Nc2nc(NCc3ccc(-c4ccco4)nc3)c3ncn(C4CCCC4)c3n2)CC1 (stereo unspecified) | 30 nM
NC1CCC(Nc2nc(NCc3ccc(-n4cccn4)cc3)c3ncn(C4CCCC4)c3n2)CC1 (stereo unspecified) | 170 nM

Tested on: G-361
Test: Induction of apoptosis in human G361 cells assessed as caspase 3/7 activation using Ac-DEVD-AMC as substrate at 300 nM after 24 hrs by fluorimetry assay
Format: functional, cell-based
Details: not given

SMILES | Activity
NC1CCC(Nc2nc(NCc3ccc(-c4cccc(F)c4)nc3)c3ncn(C4CCCC4)c3n2)CC1 (stereo unspecified) | Active
NC1CCC(Nc2nc(NCc3ccc(-c4ccco4)nc3)c3ncn(C4CCCC4)c3n2)CC1 (stereo unspecified) | Active
NC1CCC(Nc2nc(NCc3ccc(-n4cccn4)cc3)c3ncn(C4CCCC4)c3n2)CC1 (stereo unspecified) | Active

Tested on: G-361
Test: Cytotoxicity against human G361 cells assessed as growth inhibition after 72 hrs by calcein AM staining-based fluoroscence assay
Format: functional, cell-based
Details: G-361, 72 h

SMILES | IC50
NC1CCC(Nc2nc(NCc3ccc(-c4cccc(F)c4)nc3)c3ncn(C4CCCC4)c3n2)CC1 (stereo unspecified) | 49 nM
NC1CCC(Nc2nc(NCc3ccc(-c4ccco4)nc3)c3ncn(C4CCCC4)c3n2)CC1 (stereo unspecified) | 97 nM
NC1CCC(Nc2nc(NCc3ccc(-n4cccn4)cc3)c3ncn(C4CCCC4)c3n2)CC1 (stereo unspecified) | 220 nM

Tested on: G-361
Test: Induction of apoptosis in human G361 cells assessed as decrease in Mcl-1 protein level at 300 nM after 24 hrs by immunoblotting analysis
Format: functional, cell-based
Details: not given
Procedure, shortened: as §1

SMILES | Activity
NC1CCC(Nc2nc(NCc3ccc(-c4cccc(F)c4)nc3)c3ncn(C4CCCC4)c3n2)CC1 (stereo unspecified) | Active
NC1CCC(Nc2nc(NCc3ccc(-c4ccco4)nc3)c3ncn(C4CCCC4)c3n2)CC1 (stereo unspecified) | Active
NC1CCC(Nc2nc(NCc3ccc(-n4cccn4)cc3)c3ncn(C4CCCC4)c3n2)CC1 (stereo unspecified) | Active

Tested on: G-361
Test: Induction of apoptosis in human G361 cells assessed as induction of caspase-7 clevage at 300 nM after 24 hrs by immunoblotting analysis
Format: functional, cell-based
Details: not given
Procedure, shortened: as §1

SMILES | Activity
NC1CCC(Nc2nc(NCc3ccc(-c4cccc(F)c4)nc3)c3ncn(C4CCCC4)c3n2)CC1 (stereo unspecified) | Active
NC1CCC(Nc2nc(NCc3ccc(-c4ccco4)nc3)c3ncn(C4CCCC4)c3n2)CC1 (stereo unspecified) | Active
NC1CCC(Nc2nc(NCc3ccc(-n4cccn4)cc3)c3ncn(C4CCCC4)c3n2)CC1 (stereo unspecified) | Active

Tested on: G-361
Test: Induction of apoptosis in human G361 cells assessed as decrease in Mcl-1 at 300 nM after 24 hrs by immunoblotting analysis
Format: functional, cell-based
Details: not given
Procedure, shortened: as §1

SMILES | Activity
NC1CCC(Nc2nc(NCc3ccc(-c4cccc(F)c4)nc3)c3ncn(C4CCCC4)c3n2)CC1 (stereo unspecified) | Active
NC1CCC(Nc2nc(NCc3ccc(-c4ccco4)nc3)c3ncn(C4CCCC4)c3n2)CC1 (stereo unspecified) | Active
NC1CCC(Nc2nc(NCc3ccc(-n4cccn4)cc3)c3ncn(C4CCCC4)c3n2)CC1 (stereo unspecified) | Active

Tested on: HCT-116
Test: Cytotoxicity against human HCT116 cells assessed as growth inhibition after 72 hrs by calcein AM staining-based fluoroscence assay
Format: functional, cell-based
Details: HCT-116, 72 h

SMILES | IC50
NC1CCC(Nc2nc(NCc3ccc(-c4cccc(F)c4)nc3)c3ncn(C4CCCC4)c3n2)CC1 (stereo unspecified) | 74 nM
NC1CCC(Nc2nc(NCc3ccc(-c4ccco4)nc3)c3ncn(C4CCCC4)c3n2)CC1 (stereo unspecified) | 86 nM
NC1CCC(Nc2nc(NCc3ccc(-n4cccn4)cc3)c3ncn(C4CCCC4)c3n2)CC1 (stereo unspecified) | 320 nM

Tested on: G-361
Test: Induction of apoptosis in human G361 cells assessed as induction of caspase-9 clevage at 300 nM after 24 hrs by immunoblotting analysis
Format: functional, cell-based
Details: not given
Procedure, shortened: as §1

SMILES | Activity
NC1CCC(Nc2nc(NCc3ccc(-c4cccc(F)c4)nc3)c3ncn(C4CCCC4)c3n2)CC1 (stereo unspecified) | Active
NC1CCC(Nc2nc(NCc3ccc(-c4ccco4)nc3)c3ncn(C4CCCC4)c3n2)CC1 (stereo unspecified) | Active
NC1CCC(Nc2nc(NCc3ccc(-n4cccn4)cc3)c3ncn(C4CCCC4)c3n2)CC1 (stereo unspecified) | Active

Tested on: HOS
Test: Cytotoxicity against human HOS cells assessed as growth inhibition after 72 hrs by calcein AM staining-based fluoroscence assay
Format: functional, cell-based
Details: not given

SMILES | IC50
NC1CCC(Nc2nc(NCc3ccc(-c4cccc(F)c4)nc3)c3ncn(C4CCCC4)c3n2)CC1 (stereo unspecified) | 44 nM
NC1CCC(Nc2nc(NCc3ccc(-c4ccco4)nc3)c3ncn(C4CCCC4)c3n2)CC1 (stereo unspecified) | 44 nM
NC1CCC(Nc2nc(NCc3ccc(-n4cccn4)cc3)c3ncn(C4CCCC4)c3n2)CC1 (stereo unspecified) | 103 nM

Tested on: G-361
Test: Induction of apoptosis in human G361 cells assessed as caspase 9 activation using Ac-DEHD-AMC as substrate at 300 nM after 24 hrs by fluorimetry assay
Format: functional, cell-based
Details: in the assay text read “Ac-LEHD-AMC” for “Ac-DEHD-AMC”
Procedure, shortened: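 G361 lysates were made in CHAPS extraction buffer, pH 7.4, clarified at 10000g, and protein-equalized. They were incubated 24 h with 100 μM Ac-LEHD-AMC in 100 mM HEPES pH 7.5, 0.5 mM EDTA, 20% glycerol, 5 mM DTT. AMC fluorescence read at 355/460 nm (ex/em).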

SMILES | Activity
NC1CCC(Nc2nc(NCc3ccc(-c4cccc(F)c4)nc3)c3ncn(C4CCCC4)c3n2)CC1 (stereo unspecified) | Active
NC1CCC(Nc2nc(NCc3ccc(-c4ccco4)nc3)c3ncn(C4CCCC4)c3n2)CC1 (stereo unspecified) | Active
NC1CCC(Nc2nc(NCc3ccc(-n4cccn4)cc3)c3ncn(C4CCCC4)c3n2)CC1 (stereo unspecified) | Active

Tested on: MCF7
Test: Cytotoxicity against human MCF7 cells assessed as growth inhibition after 72 hrs by calcein AM staining-based fluoroscence assay
Format: functional, cell-based
Details: MCF7, 72 h

SMILES | IC50
NC1CCC(Nc2nc(NCc3ccc(-c4cccc(F)c4)nc3)c3ncn(C4CCCC4)c3n2)CC1 (stereo unspecified) | 33 nM
NC1CCC(Nc2nc(NCc3ccc(-c4ccco4)nc3)c3ncn(C4CCCC4)c3n2)CC1 (stereo unspecified) | 33 nM
NC1CCC(Nc2nc(NCc3ccc(-n4cccn4)cc3)c3ncn(C4CCCC4)c3n2)CC1 (stereo unspecified) | 139 nM

Tested on: K562
Test: Cytotoxicity against human K562 cells assessed as growth inhibition after 72 hrs by calcein AM staining-based fluoroscence assay
Format: functional, cell-based
Details: K562, 72 h

SMILES | IC50
NC1CCC(Nc2nc(NCc3ccc(-c4cccc(F)c4)nc3)c3ncn(C4CCCC4)c3n2)CC1 (stereo unspecified) | 61 nM
NC1CCC(Nc2nc(NCc3ccc(-c4ccco4)nc3)c3ncn(C4CCCC4)c3n2)CC1 (stereo unspecified) | 67 nM
NC1CCC(Nc2nc(NCc3ccc(-n4cccn4)cc3)c3ncn(C4CCCC4)c3n2)CC1 (stereo unspecified) | 119 nM

Tested on: G-361
Test: Induction of apoptosis in human G361 cells assessed as induction of PARP-1 clevage at 300 nM after 24 hrs by immunoblotting analysis
Format: functional, cell-based
Details: not given
Procedure, shortened: as §1

SMILES | Activity
NC1CCC(Nc2nc(NCc3ccc(-c4cccc(F)c4)nc3)c3ncn(C4CCCC4)c3n2)CC1 (stereo unspecified) | Active
NC1CCC(Nc2nc(NCc3ccc(-c4ccco4)nc3)c3ncn(C4CCCC4)c3n2)CC1 (stereo unspecified) | Active
NC1CCC(Nc2nc(NCc3ccc(-n4cccn4)cc3)c3ncn(C4CCCC4)c3n2)CC1 (stereo unspecified) | Active

Biological target: Cyclin-dependent kinase 9 (Homo sapiens) (UniProt P50750)
Test: Inhibition of CDK9-mediated RNA polymerase 2 phosphorylation at ser2 in human G361 cells at 300 nM after 24 hrs by immunoblotting analysis
Format: cell-based
Details: G-361
Procedure, shortened: as §1

Sequence of Cyclin-dependent kinase 9 (Homo sapiens) (P50750 whole entry): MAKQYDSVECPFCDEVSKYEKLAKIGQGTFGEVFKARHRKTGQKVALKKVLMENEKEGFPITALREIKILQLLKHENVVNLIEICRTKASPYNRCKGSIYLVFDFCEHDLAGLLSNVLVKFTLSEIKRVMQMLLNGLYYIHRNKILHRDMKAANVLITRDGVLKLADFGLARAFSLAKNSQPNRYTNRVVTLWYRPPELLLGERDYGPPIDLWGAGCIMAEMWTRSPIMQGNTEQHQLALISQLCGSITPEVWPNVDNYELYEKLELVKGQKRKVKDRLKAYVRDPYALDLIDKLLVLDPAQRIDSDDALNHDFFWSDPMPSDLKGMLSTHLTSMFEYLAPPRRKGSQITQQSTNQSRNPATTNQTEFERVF

Inhibition of RNA polymerase II Ser2 phosphorylation (qualitative) | SMILES
Active | NC1CCC(Nc2nc(NCc3ccc(-c4cccc(F)c4)nc3)c3ncn(C4CCCC4)c3n2)CC1 (stereo unspecified)
Active | NC1CCC(Nc2nc(NCc3ccc(-c4ccco4)nc3)c3ncn(C4CCCC4)c3n2)CC1 (stereo unspecified)
Active | NC1CCC(Nc2nc(NCc3ccc(-n4cccn4)cc3)c3ncn(C4CCCC4)c3n2)CC1 (stereo unspecified)

— ChEMBL document CHEMBL2401709 (J Med Chem, 2013)
